Data published in ChEMBL document CHEMBL3351344 (J Med Chem, 2014).

Columns and labels:
Liver microsome [1] = experiment: Metabolic stability in human liver microsomes assessed as compound remaining at 10 uM after 30 mins; format: ADME; conditions: 0.5 h
Summary of the method: (§1)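 Compound at 10 µM was incubated for 30 min with liver microsomes (H = human, R = rat). Stability was expressed as percent of compound remaining.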

Liver microsome [2] = experiment: Metabolic stability in rat liver microsomes assessed as compound remaining at 10 uM after 30 mins; format: ADME; conditions: 0.5 h; summary of the method: as §1
[3] = Aqueous kinetic solubility of the compound in pH 7.4 PBS buffer; format: physicochemical
Cytochrome P450 2C9 = Cytochrome P450 2C9 (Homo sapiens, UniProt P11712); experiment: Inhibition of CYP2C9 (unknown origin)
Cytochrome P450 2C9, sequence (P11712 whole entry): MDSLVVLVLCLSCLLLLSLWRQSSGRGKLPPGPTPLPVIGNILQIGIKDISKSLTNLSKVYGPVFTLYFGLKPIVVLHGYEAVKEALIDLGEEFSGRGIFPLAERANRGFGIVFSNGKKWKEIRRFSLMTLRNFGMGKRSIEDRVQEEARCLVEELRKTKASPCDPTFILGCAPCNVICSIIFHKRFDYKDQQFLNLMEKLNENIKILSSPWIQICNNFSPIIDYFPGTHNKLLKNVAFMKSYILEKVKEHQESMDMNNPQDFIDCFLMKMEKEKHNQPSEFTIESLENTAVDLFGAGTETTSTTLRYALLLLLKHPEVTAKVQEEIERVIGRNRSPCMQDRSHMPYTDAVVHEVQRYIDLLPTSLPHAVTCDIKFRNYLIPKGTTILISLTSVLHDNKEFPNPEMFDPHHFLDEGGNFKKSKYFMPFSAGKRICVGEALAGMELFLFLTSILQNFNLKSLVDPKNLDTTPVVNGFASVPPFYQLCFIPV

Cytochrome P450 2C19 = Cytochrome P450 2C19 (Homo sapiens, UniProt P33261); experiment: Inhibition of CYP2C19 (unknown origin)
Cytochrome P450 2C19, sequence (P33261 whole entry): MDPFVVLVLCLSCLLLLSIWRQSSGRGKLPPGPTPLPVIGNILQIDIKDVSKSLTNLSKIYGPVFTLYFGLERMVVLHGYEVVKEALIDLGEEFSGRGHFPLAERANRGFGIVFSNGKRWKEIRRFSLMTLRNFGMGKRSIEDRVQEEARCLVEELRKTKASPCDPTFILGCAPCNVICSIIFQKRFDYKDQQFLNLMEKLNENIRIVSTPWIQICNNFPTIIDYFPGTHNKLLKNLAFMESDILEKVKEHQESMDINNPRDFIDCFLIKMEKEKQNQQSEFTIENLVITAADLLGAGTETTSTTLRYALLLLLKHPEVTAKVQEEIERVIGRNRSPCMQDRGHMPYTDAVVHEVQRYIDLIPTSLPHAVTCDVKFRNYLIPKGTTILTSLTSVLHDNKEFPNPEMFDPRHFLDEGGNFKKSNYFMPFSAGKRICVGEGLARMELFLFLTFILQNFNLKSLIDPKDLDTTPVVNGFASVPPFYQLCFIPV

Cytochrome P450 2D6 = Cytochrome P450 2D6 (Homo sapiens, UniProt P10635); experiment: Inhibition of CYP2D6 (unknown origin)
Cytochrome P450 2D6, sequence (P10635 whole entry): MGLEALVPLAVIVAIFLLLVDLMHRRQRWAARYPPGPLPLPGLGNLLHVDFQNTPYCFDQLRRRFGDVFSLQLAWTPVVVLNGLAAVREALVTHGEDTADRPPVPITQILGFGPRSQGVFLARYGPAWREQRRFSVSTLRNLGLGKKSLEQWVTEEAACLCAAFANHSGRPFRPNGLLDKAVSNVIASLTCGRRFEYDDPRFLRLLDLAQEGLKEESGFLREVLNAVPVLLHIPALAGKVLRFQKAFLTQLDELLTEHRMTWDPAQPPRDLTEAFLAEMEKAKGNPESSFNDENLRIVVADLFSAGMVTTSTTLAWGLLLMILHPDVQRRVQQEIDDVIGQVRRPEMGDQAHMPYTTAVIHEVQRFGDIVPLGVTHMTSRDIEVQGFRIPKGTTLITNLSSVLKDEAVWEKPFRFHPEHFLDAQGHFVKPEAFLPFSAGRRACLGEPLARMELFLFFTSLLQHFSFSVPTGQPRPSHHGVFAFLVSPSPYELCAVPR

Cytochrome P450 3A4 = Cytochrome P450 3A4 (Homo sapiens, UniProt P08684); experiment: Inhibition of CYP3A4 (unknown origin)
Cytochrome P450 3A4, sequence (P08684 whole entry): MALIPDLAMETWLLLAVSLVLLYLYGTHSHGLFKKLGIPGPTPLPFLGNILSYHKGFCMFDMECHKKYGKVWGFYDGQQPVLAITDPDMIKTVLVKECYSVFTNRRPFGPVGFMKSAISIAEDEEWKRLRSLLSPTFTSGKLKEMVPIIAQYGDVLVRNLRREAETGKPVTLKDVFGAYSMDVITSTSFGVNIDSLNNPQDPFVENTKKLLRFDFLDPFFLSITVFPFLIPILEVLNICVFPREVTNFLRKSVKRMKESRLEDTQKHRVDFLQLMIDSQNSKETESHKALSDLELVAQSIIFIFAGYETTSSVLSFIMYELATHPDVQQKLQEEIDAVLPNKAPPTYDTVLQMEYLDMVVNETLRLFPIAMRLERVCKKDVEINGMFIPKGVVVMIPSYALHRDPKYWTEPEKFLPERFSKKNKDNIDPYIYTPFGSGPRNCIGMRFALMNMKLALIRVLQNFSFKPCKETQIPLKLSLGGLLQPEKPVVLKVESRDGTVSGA

[4] = target: T1, Retinol-binding protein 4 (Homo sapiens, UniProt P02753)
[5] = target: T1, Retinol-binding protein 4; remark: listed apart in the source
[6] = Cmax in Sprague-Dawley rat plasma at 0.5 mg/kg, iv; format: ADME, organism-based; parameters: dose 0.5 mg/kg, route intravenous
Summary of the method: (§2)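 Groups of three drug-naive adult male Sprague-Dawley rats. Dosing was iv at 0.5 mg/kg once on day 0, or po at 5 mg/kg once on day 0 or once daily from day 0 to day 6. Cmax is the maximum observed plasma concentration. Pre-dose plasma was also sampled on day 6, and urine was collected 0–48 h after iv dosing.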

[7] = Cmax in Sprague-Dawley rat plasma at 5 mg/kg, po; format: ADME, organism-based; parameters: dose 5 mg/kg, route oral; summary of the method: as §2
[8] = Apparent half-life of the terminal phase of elimination in Sprague-Dawley rat plasma at 0.5 mg/kg, iv; format: ADME, organism-based; parameters: dose 0.5 mg/kg, route intravenous; conditions: read-out: betat1/2(app) (converted)
Summary of the method: (§3)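 Three drug-naive adult male Sprague-Dawley rats per group, given a single iv dose on day 0. Compound was measured in plasma over time. Parameters were derived from the plasma concentration–time curve: terminal-phase half-life, total body clearance, and steady-state volume of distribution. Urine was also collected from 0 to 48 h.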

[9] = Apparent half-life of the terminal phase of elimination in Sprague-Dawley rat plasma at 5 mg/kg, po; format: ADME, organism-based; parameters: dose 5 mg/kg, route oral; conditions: read-out: betat1/2(app) (converted)
Summary of the method: (§4)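 Adult male Sprague-Dawley rats, drug-naive, three per group. Plasma levels gave the terminal-phase half-life. Bioavailability F = (AUCINF po × dose iv) ÷ (AUCINF iv × dose po), using a 0.5 mg/kg iv reference group.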

[10] = AUClast in Sprague-Dawley rat plasma at 0.5 mg/kg, iv; format: ADME, organism-based; parameters: time 0 - last, dose 0.5 mg/kg, route intravenous
Summary of the method: (§5)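 Single intravenous dose of 0.5 mg/kg given on day 0 to a group of three drug-naive adult male Sprague-Dawley rats. Compound was measured in plasma over time, and urine was collected from 0 to 48 h. AUClast runs from 0 to the last quantifiable time point; AUC(0–inf) is extrapolated to infinity. Values are group means.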

[11] = AUClast in Sprague-Dawley rat plasma at 5 mg/kg, po; format: ADME, organism-based; parameters: time 0 - last, dose 5 mg/kg, route oral
Summary of the method: (§6)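 Oral dosing at 5 mg/kg in groups of three drug-naive adult male Sprague-Dawley rats, given either once on day 0 or once daily from day 0 to day 6. Plasma was sampled after the day 0 or day 6 dose. AUClast runs from 0 to the last quantifiable point; AUC(0–inf) is extrapolated to infinity. Values are means.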

[12] = AUC (0 to infinity) in Sprague-Dawley rat plasma at 0.5 mg/kg, iv; format: ADME, organism-based; parameters: time infinity, dose 0.5 mg/kg, route intravenous; summary of the method: as §5
[13] = AUC (0 to infinity) in Sprague-Dawley rat plasma at 5 mg/kg, po; format: ADME, organism-based; parameters: time infinity, dose 5 mg/kg, route oral; summary of the method: as §6
[14] = Clearance in Sprague-Dawley rat plasma at 0.5 mg/kg, iv; format: ADME, organism-based; parameters: dose 0.5 mg/kg, route intravenous; summary of the method: as §3
[15] = Volume of distribution at steady state in Sprague-Dawley rat plasma at 0.5 mg/kg, iv; format: ADME, organism-based; parameters: dose 0.5 mg/kg, route intravenous; conditions: read-out: Vdss; summary of the method: as §3
[16] = Oral bioavailability in Sprague-Dawley rat plasma at 5 mg/kg; format: ADME, organism-based; summary of the method: as §4
in vivo [17] = conditions: Sprague-Dawley, rat, plasma, iv, 0.5 mg/kg
in vivo [18] = conditions: Sprague-Dawley, rat, plasma, po, 5 mg/kg

| SMILES | Stability (Liver microsome [1]) [%] | Stability (Liver microsome [2]) [%] | Kinetic_solubility [3] [µM] | IC50 [4] [µM] | IC50 [5] [µM] | further results |
| --- | --- | --- | --- | --- | --- | --- |
| COc1ccc(NC(=O)N2C[C@H]3C[C@@H](c4ccccc4C(F)(F)F)C[C@H]3C2)c(C(=O)O)c1 | 89 | 72 | 34 | 0.17 | – | IC50 (Cytochrome P450 2C9): 13 µM; IC50 (Cytochrome P450 2C19): 75 µM; IC50 (Cytochrome P450 2D6): > 100 µM; IC50 (Cytochrome P450 3A4): 8 µM |
| CN(CCOc1ccc(F)cc1C(C)(C)C)C(=O)Nc1ccccc1C(=O)O | 3.2 | – | – | 0.141 | – | – |
| C[C@H](NC(=O)N1C[C@H]2C[C@@H](c3ccccc3C(F)(F)F)C[C@H]2C1)C(=O)O | – | – | – | 1.48 | – | – |
| O=C(O)c1ccccc1NC(=O)N1CCC2(CCc3ccccc32)CC1 | – | – | – | 3.76 | – | – |
| O=C(O)c1cc(Cl)ccc1NC(=O)N1C[C@H]2C[C@@H](c3ccccc3C(F)(F)F)C[C@H]2C1 | 89 | 87 | 60 | […] | – | – |
| O=C(O)CC(=O)N1CCC(c2ccccc2C(F)(F)F)CC1 | – | – | – | 1.47 | – | – |
| O=C(O)c1ccccc1NC(=O)N1C[C@@H]2[C@H](C1)[C@@H]2c1ccccc1C(F)(F)F | – | – | – | > 3 | – | – |
| O=C(O)[C@H](NC(=O)N1C[C@H]2C[C@@H](c3ccccc3C(F)(F)F)C[C@H]2C1)c1ccccc1 | – | – | – | 1.32 | 8.34 | – |
| CN(CCOc1ccccc1C(F)(F)F)C(=O)Nc1ccccc1C(=O)O | – | – | – | 1.9 | 2.65 | – |
| O=C(O)c1ccccc1NC(=O)N1CC(Oc2ccccc2C(F)(F)F)C1 | – | – | – | 1.44 | – | – |
| O=C(O)c1ccccc1NC(=O)N1C[C@H]2C[C@@H](c3ccccc3C(F)(F)F)C[C@H]2C1 | 100 | 75 | 55 | 0.0727 | 0.294 | IC50 (Cytochrome P450 2C9): 0.34 µM; IC50 (Cytochrome P450 2C19): 29 µM; IC50 (Cytochrome P450 2D6): > 100 µM; IC50 (Cytochrome P450 3A4): 28 µM; Cmax [6]: 2.94 µg/mL; Cmax [7]: 7.83 µg/mL; half-life [8]: 10.3 h; half-life [9]: 7.6 h; AUC(0-t) [10]: 13.2 µg·h/mL; AUC(0-t) [11]: 62.1 µg·h/mL; AUC(0-inf) [12]: 14.3 µg·h/mL; AUC(0-inf) [13]: 63 µg·h/mL; clearance [14]: 0.0353 L/h/kg; Vd [15]: 0.523 L/kg; bioavailability [16]: 44%; Tmax (in vivo [17]): 4.98 min; Tmax (in vivo [18]): 0.33 h |
| O=C(O)CCC(=O)N1CCC(c2ccccc2C(F)(F)F)CC1 | – | – | – | > 3 | – | – |
| O=C(O)c1ccccc1NC(=O)N1CCc2ccccc2CC1 | – | – | – | > 3 | – | – |
| C[C@@H](NC(=O)N1C[C@H]2C[C@@H](c3ccccc3C(F)(F)F)C[C@H]2C1)C(=O)O | – | – | – | > 3 | – | – |
| CS(=O)(=O)NC(=O)c1ccccc1NC(=O)N1CCC(c2ccccc2C(F)(F)F)CC1 | – | – | – | 0.298 | – | – |
| O=C(O)c1cnncc1NC(=O)N1C[C@H]2C[C@@H](c3ccccc3C(F)(F)F)C[C@H]2C1 | 97 | 61 | > 100 | 0.024 | 0.121 | IC50 (Cytochrome P450 2C9): 17 µM; IC50 (Cytochrome P450 2C19): 6 µM; IC50 (Cytochrome P450 2D6): > 100 µM; IC50 (Cytochrome P450 3A4): 12 µM |
| CN(CCOc1ccccc1C(C)(C)C)C(=O)Nc1ccccc1C(=O)O | 1.1 | – | – | – | – | – |

| SMILES | Stability (Liver microsome [1]) [%] | Stability (Liver microsome [2]) [%] | Kinetic_solubility [3] [µM] | IC50 [4] [µM] | IC50 [5] [µM] | further results |
| --- | --- | --- | --- | --- | --- | --- |
| O=C(O)c1cnccc1NC(=O)N1C[C@H]2C[C@@H](c3ccccc3C(F)(F)F)C[C@H]2C1 | 81 | 82 | 29 | 0.0187 | 0.179 | IC50 (Cytochrome P450 2C9): 5.6 µM; IC50 (Cytochrome P450 2C19): 2.1 µM; IC50 (Cytochrome P450 2D6): > 100 µM; IC50 (Cytochrome P450 3A4): < 0.046 µM |
| CN(CCOc1ccc(Cl)cc1C(C)(C)C)C(=O)Nc1ccccc1C(=O)O | – | – | – | > 3 | – | – |
| O=C(O)[C@@H](NC(=O)N1C[C@H]2C[C@@H](c3ccccc3C(F)(F)F)C[C@H]2C1)c1ccccc1 | – | – | – | 0.124 | 0.829 | – |
| Cc1cc(NC(=O)N2C[C@H]3C[C@@H](c4ccccc4C(F)(F)F)C[C@H]3C2)c(C(=O)O)cn1 | 71 | 76 | 93 | – | – | IC50 (Cytochrome P450 2C9): 1 µM; IC50 (Cytochrome P450 2C19): 12 µM; IC50 (Cytochrome P450 2D6): > 100 µM; IC50 (Cytochrome P450 3A4): 1.1 µM |
| O=C(O)C1CCCN1C(=O)N1CCC(c2ccccc2C(F)(F)F)CC1 (racemic) | – | – | – | > 3 | – | – |
| O=C(O)c1ccccc1NC(=O)N1CC2(C1)CN(c1ccccc1C(F)(F)F)C2 | – | – | – | > 3 | – | – |
| CS(=O)(=O)c1ccc(NC(=O)N2C[C@H]3C[C@@H](c4ccccc4C(F)(F)F)C[C@H]3C2)c(C(=O)O)c1 | 100 | 100 | > 100 | 0.163 | 1.55 | IC50 (Cytochrome P450 2C9): 8.7 µM; IC50 (Cytochrome P450 2C19): 32 µM; IC50 (Cytochrome P450 2D6): > 100 µM; IC50 (Cytochrome P450 3A4): 42 µM |
| O=C(O)C(=O)N1CCC(c2ccccc2C(F)(F)F)CC1 | – | – | – | 0.234 | 3.13 | – |
| O=C(NS(=O)(=O)C1CC1)c1ccccc1NC(=O)N1CCC(c2ccccc2C(F)(F)F)CC1 | – | – | – | 0.244 | 5.31 | – |
| O=C(O)c1ccccc1NC(=O)N1C[C@@H]2[C@H](C1)[C@H]2c1ccccc1C(F)(F)F | – | – | – | > 3 | – | – |
| O=C(O)c1ccccc1NC(=O)N1CC(c2ccccc2C(F)(F)F)C1 | – | – | – | > 3 | 8.38 | – |
| O=C(O)c1ccccc1NC(=O)N1C[C@H]2C[C@H](c3ccccc3C(F)(F)F)C[C@H]2C1 | – | – | – | > 3 | – | – |
| O=C(O)c1cc(F)ccc1NC(=O)N1C[C@H]2C[C@@H](c3ccccc3C(F)(F)F)C[C@H]2C1 | 57 | 100 | 55 | 0.0888 | 0.285 | IC50 (Cytochrome P450 2C9): 0.33 µM; IC50 (Cytochrome P450 2C19): 31 µM; IC50 (Cytochrome P450 2D6): > 100 µM; IC50 (Cytochrome P450 3A4): 53 µM |
| O=C(O)c1ccccc1NC(=O)N1CCC(c2ccccc2C(F)(F)F)CC1 | 3 | 85 | 57 | – | – | IC50 (Cytochrome P450 2C9): > 100 µM; IC50 (Cytochrome P450 2C19): 52 µM; IC50 (Cytochrome P450 2D6): 100 µM |
| O=C(O)c1cccnc1NC(=O)N1C[C@H]2C[C@@H](c3ccccc3C(F)(F)F)C[C@H]2C1 | 83 | 81 | 82 | > 3 | – | IC50 (Cytochrome P450 2C9): 27 µM; IC50 (Cytochrome P450 2C19): 33 µM; IC50 (Cytochrome P450 2D6): > 100 µM; IC50 (Cytochrome P450 3A4): > 100 µM |
| O=C(NS(=O)(=O)c1ccccc1)c1ccccc1NC(=O)N1CCC(c2ccccc2C(F)(F)F)CC1 | – | – | – | > 3 | – | – |
